Data taken from ChEMBL document CHEMBL4376860, “Discovery of Novel Dual Poly(ADP-ribose)polymerase and Phosphoinositide 3-Kinase Inhibitors as a Promising Strategy for Cancer Therapy” (J Med Chem, 2020).
Active and inactive are the calls of the source. No cut-off for these calls is given here.

How the values were obtained:
MDA-MB-468 [1] = test: Inhibition of PI3K in human MDA-MB-468 cells assessed as reduction in BRCA1 mRNA level at 1 uM in presence of PARP inhibitor olaparib by Trizol reagent-based RT-PCR analysis; type: cell-based
How it was run: (§1)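 Total RNA from treated MDA-MB-468 cells extracted with TRIzol. BRCA1 or BRCA2 mRNA quantified by real-time PCR with GAPDH as internal control. Results given as fold change relative to the internal control. Mean ± SD of three independent experiments.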

MDA-MB-468 [2] = test: Inhibition of PI3K in human MDA-MB-468 cells assessed as reduction in BRCA2 mRNA level at 1 uM in presence of PARP inhibitor olaparib by Trizol reagent-based RT-PCR analysis; type: cell-based; how it was run: as §1
MDA-MB-468 [3] = test: Induction of apoptosis in human MDA-MB-468 cells assessed as viable cells at 1 uM measured after 72 hrs in presence of PARP inhibitor olaparib by Annexin V-FITC/propidium iodide staining based flow cytometry (reference value: 95.2%); type: functional; details: MDA-MB-468, 72 h, read-out: Activity
MDA-MB-468 [4] = test: Induction of apoptosis in human MDA-MB-468 cells assessed as early apoptotic cells at 1 uM measured after 72 hrs in presence of PARP inhibitor olaparib by Annexin V-FITC/propidium iodide staining based flow cytometry (reference value: 3.88%); type: functional
MDA-MB-468 [5] = test: Induction of apoptosis in human MDA-MB-468 cells assessed as necrotic cells at 1 uM measured after 72 hrs in presence of PARP inhibitor olaparib by Annexin V-FITC/propidium iodide staining based flow cytometry (reference value: 0.13%); type: functional
MDA-MB-468 [6] = test: Antitumor activity against human MDA-MB-468 cells xenografted in BALB/c mouse assessed as tumor growth inhibition at 27.5 mg/kg, ip administered every 2 days for 34 days and measured at 2 days interval during compound dosing relative to control; type: functional; details: MDA-MB-468, ip, read-out: TGI
MDA-MB-468 [7] = test: Antitumor activity against human MDA-MB-468 cells xenografted in BALB/c mouse assessed as tumor growth inhibition at 27.5 mg/kg, ip administered every 2 days for 34 days and measured at 2 days interval during compound dosing in presence of PARP inhibitor olaparib relative to control; type: functional; details: MDA-MB-468, ip, read-out: TGI
[8] = Toxicity in BALB/c mouse xenografted with human MDA-MB-468 cells assessed as mortality at 27.5 mg/kg, ip administered every 2 days for 34 days; type: organism-based; details: in vivo
How it was run: (§2)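 Nude mice bearing subcutaneous right-flank MDA-MB-468 tumours (2 × 10^6 exponential-phase cells implanted). Randomised at about 100 mm³ tumour volume; 6 mice per group. Dosed ip every 2 days for 34 days. Vehicle controls received PBS with 5% DMSO. Body weight and tumour size recorded every 2 days; tumour volume calculated as ab²/2 from caliper diameters.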

[9] = Toxicity in BALB/c mouse xenografted with human MDA-MB-468 cells assessed as mortality at 50 mg/kg, ip administered every 2 days for 34 days in presence of PARP inhibitor olaparib; type: organism-based; details: in vivo; how it was run: as §2
BXPC-3 = test: cells; details: Homo sapiens, BXPC-3, 168 h, read-out: pIC50 (converted)
A549 = test: cells; details: Homo sapiens, A549, 168 h, read-out: pIC50 (converted)
CAKI-1 = test: cells; details: Homo sapiens, CAKI-1, 168 h, read-out: pIC50 (converted)
SW-620 = test: cells; details: Homo sapiens, SW-620, 168 h, read-out: pIC50 (converted)
[10] = target: Phosphatidylinositol 4,5-bisphosphate 3-kinase catalytic subunit alpha isoform (Homo sapiens, UniProt P42336); test: Inhibition of PI3Kalpha (unknown origin) using PIP2 as substrate measured after 1 hr by ADP-glo plus luminescence assay
MDA-MB-231 = test: Potency index, ratio of BKM120 IC50 to test compound IC50 for antiproliferative activity against human MDA-MB-231 cells; type: functional
MDA-MB-468 [11] = test: Potency index, ratio of BKM120 IC50 to test compound IC50 for antiproliferative activity against human MDA-MB-468 cells; type: functional
MDA-MB-468 [12] = test: Inhibition of PI3K in human MDA-MB-468 cells assessed as reduction in AKT phosphorylation at S473 residue at 1 uM measured after 6 to 72 hrs by Western blot analysis; type: cell-based
How it was run: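 MDA-MB-468 cells seeded overnight, then exposed for 6 h; control medium contained 1‰ DMSO. Lysates run on 8–12% SDS-PAGE and transferred to PVDF. Blots blocked in 5% BSA/TBST and probed for pAKT-Ser473/total AKT or pS6-Ser240/total S6, with β-actin as loading control. HRP secondary with ECL detection; bands quantified by densitometry. Three independent experiments.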

Mus musculus [13] = test: In vivo inhibition of PI3K in BALB/c mouse xenografted with human MDA-MB-468 cells assessed as reduction in BRCA1 expression at 50 mg/kg, ip administered every 2 days for 34 days measured post-last dose by Western blot analysis; type: functional, organism-based
Mus musculus [14] = test: In vivo inhibition of PI3K in BALB/c mouse xenografted with human MDA-MB-468 cells assessed as reduction in BRCA2 expression at 50 mg/kg, ip administered every 2 days for 34 days measured post-last dose by Western blot analysis; type: functional, organism-based
MDA-MB-468 [15] = test: Induction of apoptosis in human MDA-MB-468 cells xenografted in BALB/c mouse assessed as increase in cleaved PARP expression at 50 mg/kg, ip administered every 2 days for 34 days measured post last dose by Western blot analysis; type: functional, organism-based
[16] = target: Phosphatidylinositol 4,5-bisphosphate 3-kinase catalytic subunit beta isoform (Homo sapiens, UniProt P42338); test: Inhibition of PI3Kbeta (unknown origin) using PIP2 as substrate measured after 1 hr by ADP-glo plus luminescence assay
[17] = target: Phosphatidylinositol 4,5-bisphosphate 3-kinase catalytic subunit delta isoform (Homo sapiens, UniProt O00329); test: Inhibition of PI3Kdelta (unknown origin) using PIP2 as substrate measured after 2 hrs by ADP-glo plus luminescence assay
How it was run: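 ADP-Glo Plus luminescence assay in 50 µL of 10 mM Tris-HCl pH 7.5 with 25 µM ATP, 9.75 µM PIP2, 4 mM MgCl2, 50 mM NaCl, 0.05% Chaps, 1 mM DTT, 5% glycerol and 2% DMSO. Enzyme: PI3Kα and β at 60 ng/mL, δ at 45 ng/mL. Ten-point 3-fold dilutions from 1 µM. Incubation at room temperature for 1 h (α, β) or 2 h (δ). IC50 by nonlinear regression.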

Chain of Phosphatidylinositol 4,5-bisphosphate 3-kinase catalytic subunit beta isoform (P42338 whole entry, canonical isoform): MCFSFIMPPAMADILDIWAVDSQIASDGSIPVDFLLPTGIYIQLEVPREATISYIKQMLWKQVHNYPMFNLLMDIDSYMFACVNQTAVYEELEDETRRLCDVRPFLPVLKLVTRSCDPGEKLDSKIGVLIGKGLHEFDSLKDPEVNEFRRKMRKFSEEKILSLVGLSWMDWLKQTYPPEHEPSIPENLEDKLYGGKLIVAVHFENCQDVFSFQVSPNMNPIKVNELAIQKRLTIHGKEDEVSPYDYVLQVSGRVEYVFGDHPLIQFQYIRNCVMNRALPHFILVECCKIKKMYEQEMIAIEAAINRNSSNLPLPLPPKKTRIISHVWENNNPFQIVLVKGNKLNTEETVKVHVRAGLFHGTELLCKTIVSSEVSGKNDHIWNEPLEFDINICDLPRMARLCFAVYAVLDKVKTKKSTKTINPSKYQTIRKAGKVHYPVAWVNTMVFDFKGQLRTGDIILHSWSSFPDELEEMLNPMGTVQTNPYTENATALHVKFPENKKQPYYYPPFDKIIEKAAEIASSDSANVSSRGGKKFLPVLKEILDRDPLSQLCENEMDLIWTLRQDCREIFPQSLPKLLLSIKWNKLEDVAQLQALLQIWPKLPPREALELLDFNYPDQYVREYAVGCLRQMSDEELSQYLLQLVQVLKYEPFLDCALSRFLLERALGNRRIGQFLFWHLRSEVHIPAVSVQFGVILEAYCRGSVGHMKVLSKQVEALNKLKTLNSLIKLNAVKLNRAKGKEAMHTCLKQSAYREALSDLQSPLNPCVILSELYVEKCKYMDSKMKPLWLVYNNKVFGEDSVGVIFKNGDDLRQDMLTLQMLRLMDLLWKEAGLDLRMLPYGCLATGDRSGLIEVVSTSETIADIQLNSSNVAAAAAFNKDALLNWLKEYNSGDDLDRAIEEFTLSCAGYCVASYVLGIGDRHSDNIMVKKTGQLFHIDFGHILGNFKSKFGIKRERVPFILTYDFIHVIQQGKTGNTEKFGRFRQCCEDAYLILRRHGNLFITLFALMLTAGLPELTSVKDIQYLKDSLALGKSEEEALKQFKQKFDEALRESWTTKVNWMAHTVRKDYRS
Chain of Phosphatidylinositol 4,5-bisphosphate 3-kinase catalytic subunit delta isoform (O00329 whole entry, canonical isoform): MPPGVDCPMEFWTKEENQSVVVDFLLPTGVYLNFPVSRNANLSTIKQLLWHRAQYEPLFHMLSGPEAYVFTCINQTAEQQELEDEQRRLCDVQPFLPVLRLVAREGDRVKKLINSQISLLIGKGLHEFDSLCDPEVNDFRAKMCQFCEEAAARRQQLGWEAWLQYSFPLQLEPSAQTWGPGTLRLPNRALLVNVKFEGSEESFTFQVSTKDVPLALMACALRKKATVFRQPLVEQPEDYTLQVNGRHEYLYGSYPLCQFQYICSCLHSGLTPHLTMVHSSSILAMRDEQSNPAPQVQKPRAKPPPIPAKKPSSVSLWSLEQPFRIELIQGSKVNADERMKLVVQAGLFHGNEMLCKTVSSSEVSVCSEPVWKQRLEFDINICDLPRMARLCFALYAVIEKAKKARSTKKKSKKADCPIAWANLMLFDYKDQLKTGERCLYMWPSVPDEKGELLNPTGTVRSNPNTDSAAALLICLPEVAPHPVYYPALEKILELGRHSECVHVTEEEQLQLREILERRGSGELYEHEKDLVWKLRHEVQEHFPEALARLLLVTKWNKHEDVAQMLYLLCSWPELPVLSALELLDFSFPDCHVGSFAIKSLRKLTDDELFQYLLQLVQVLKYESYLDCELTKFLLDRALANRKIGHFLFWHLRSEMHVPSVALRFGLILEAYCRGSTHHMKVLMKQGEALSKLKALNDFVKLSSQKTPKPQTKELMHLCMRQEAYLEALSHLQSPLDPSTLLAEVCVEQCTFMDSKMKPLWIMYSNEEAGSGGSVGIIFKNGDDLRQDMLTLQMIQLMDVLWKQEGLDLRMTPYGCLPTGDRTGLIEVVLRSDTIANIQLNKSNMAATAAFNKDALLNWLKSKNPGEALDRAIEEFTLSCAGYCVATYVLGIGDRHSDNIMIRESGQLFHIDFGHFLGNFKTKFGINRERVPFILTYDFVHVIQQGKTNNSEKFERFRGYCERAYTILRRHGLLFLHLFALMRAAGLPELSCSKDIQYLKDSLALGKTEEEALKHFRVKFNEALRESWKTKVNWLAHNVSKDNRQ
Chain of Phosphatidylinositol 4,5-bisphosphate 3-kinase catalytic subunit alpha isoform (P42336 whole entry, canonical isoform): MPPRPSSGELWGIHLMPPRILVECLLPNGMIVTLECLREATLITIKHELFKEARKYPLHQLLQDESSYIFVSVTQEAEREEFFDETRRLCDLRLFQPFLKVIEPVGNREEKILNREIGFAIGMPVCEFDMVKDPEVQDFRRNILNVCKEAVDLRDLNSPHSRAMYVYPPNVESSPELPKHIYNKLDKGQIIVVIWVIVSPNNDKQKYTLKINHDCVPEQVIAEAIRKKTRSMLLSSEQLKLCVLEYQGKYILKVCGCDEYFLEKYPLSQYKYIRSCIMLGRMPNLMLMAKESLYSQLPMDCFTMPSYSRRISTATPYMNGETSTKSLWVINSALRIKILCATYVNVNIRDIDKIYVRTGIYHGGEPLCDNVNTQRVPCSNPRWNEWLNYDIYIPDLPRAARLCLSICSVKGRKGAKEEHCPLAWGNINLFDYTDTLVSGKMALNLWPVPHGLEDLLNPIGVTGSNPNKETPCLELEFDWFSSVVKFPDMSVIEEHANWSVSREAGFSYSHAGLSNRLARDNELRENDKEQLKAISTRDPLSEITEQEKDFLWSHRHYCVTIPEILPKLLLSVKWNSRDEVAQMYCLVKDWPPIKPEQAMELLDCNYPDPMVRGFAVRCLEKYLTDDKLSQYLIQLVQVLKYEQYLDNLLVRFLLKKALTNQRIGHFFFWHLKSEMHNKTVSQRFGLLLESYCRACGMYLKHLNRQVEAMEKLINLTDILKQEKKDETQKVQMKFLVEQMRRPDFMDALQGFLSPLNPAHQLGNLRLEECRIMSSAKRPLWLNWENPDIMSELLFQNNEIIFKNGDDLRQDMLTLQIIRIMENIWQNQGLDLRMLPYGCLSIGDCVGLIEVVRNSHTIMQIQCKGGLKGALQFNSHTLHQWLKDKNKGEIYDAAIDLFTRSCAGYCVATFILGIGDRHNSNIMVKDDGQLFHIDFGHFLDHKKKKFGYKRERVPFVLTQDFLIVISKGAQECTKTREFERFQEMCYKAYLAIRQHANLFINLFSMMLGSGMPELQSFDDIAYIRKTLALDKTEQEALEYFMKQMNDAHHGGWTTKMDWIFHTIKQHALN

Nc1cc(C(F)(F)F)c(-c2cc(N3CCOCC3)nc(N3CCOCC3)n2)cn1 [BUPARLISIB]
inhibition (MDA-MB-468 [1]): Active | inhibition (MDA-MB-468 [2]): Active | viability at 1 µM (MDA-MB-468 [3]): 81.5% | Activity (MDA-MB-468 [4]): 9.21% | Activity (MDA-MB-468 [5]): 1.48% | inhibition in vivo at 27.5 mg/kg (MDA-MB-468 [6]): 33.4% | inhibition in vivo at 27.5 mg/kg (MDA-MB-468 [7]): 48.4% | Activity [8]: Non-Toxic | Activity [9]: Non-Toxic | IC50 (BXPC-3): 2450 nM | IC50 (A549): 646 nM | IC50 (CAKI-1): 1860 nM | IC50 (SW-620): 3240 nM

Nc1cc(C(F)(F)F)c(-c2nc3c(c(N4CCOCC4)n2)CCN(C(=O)c2cc(Cc4n[nH]c(=O)c5ccccc45)ccc2F)C3)cn1
IC50 [10]: 5.62 nM | Ratio IC50 (MDA-MB-231): >=4 | Ratio IC50 (MDA-MB-468 [11]): >=4 | inhibition (MDA-MB-468 [12]): Active | inhibition (Mus musculus [13]): Active | inhibition (Mus musculus [14]): Active | Activity (MDA-MB-468 [15]): Active | IC50 [16]: 288 nM | IC50 [17]: 7.41 nM
